From ChEMBL document CHEMBL4513216, “Probing the Open Global Health Chemical Diversity Library for Multistage-Active Starting Points for Next-Generation Antimalarials” (ACS Infect Dis, 2020)

Test: Toxicity liver stage against HepG2, at 10uM
Type: cell-based
Parameters: test concentration 10 uM, cell line HepG2-A16-CD81EGFP
Conditions: human, HepG2-A16-CD81EGFP cells; read-out: INHIBITION
How it was run: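 Uninfected HepG2-A16-CD81EGFP cells, 3 × 10^3 per well, 1536-well, plated on prespotted compound at 10 μM final, parasite-free screening media added to match infected plates; puromycin 10 μM positive, DMSO 0.5% negative; run in parallel with 48 h PbLuc assay at 37 °C, 5% CO2; viability by CellTiter-Glo luminescence, normalized to controls.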

Point of comparison: CC1CCN(C(=O)CN2CCC(c3n[nH]c(C4CC4)n3)CC2)CC1, cytotoxicity at 10 µM -0.297%. Against it:
- Cc1cccc(N2CCN(Cc3nc(CC4CC4)no3)CC2)n1 — lower, -10.1%
- Cc1ccc2nc3n(c2c1)[C@@H](CNC(=O)c1ccncc1)COC3 — lower, -3.61%
- CC(C)NC(=O)c1nc(COc2ccc3c(c2)OCO3)no1 — lower, -1.11%
- Cc1cccc(NC(=O)C2(n3cnnn3)CCCCC2)n1 — lower, -1.05%
- CCC(CNC(C)=O)(OC)c1ccccc1 (stereo not drawn) — higher, 1.97%
- CCN1C(=O)CC(c2cnn(C)c2)C12CCN(C(=O)C1CC=CC1)CC2 (stereo not drawn) — higher, 5.13%
- CC(C)N1c2sc(-c3ccccc3)nc2CC1C(=O)NCCCO (stereo not drawn) — higher, 7.8%
- O=C(C1CC1)N1CC[C@H]2C(=O)N(c3ccsc3)CCO[C@H]2C1 — higher, 9.85%
- Cc1nc(COCc2cnc3n2CCN(C(=O)C2CC2)C3C)cs1 (stereo not drawn) — higher, 11.4%
- Cc1nnc(N2CCCC3(CN(c4cccc(F)c4)CCO3)C2)o1 (stereo not drawn) — higher, 0.777%
- CCC1=N[C@@]2(CC[C@@H]3CN(S(=O)(=O)CC)C[C@@H]32)C(=O)N1CCOC — higher, -0.211%
- CSc1nc2cc(C)n(CC(=O)N3CCCC3)c2c(=O)n1CC(C)C — higher, 3.64%
- CCCn1[nH]c(CNc2ccccc2)nc1=O — higher, 9.98%
- NC(=O)C1CCN(C(=O)CCn2ccc3ccc(F)cc32)CC1 — lower, -6.83%
- COCCNC(=O)c1cc2c(s1)CCN2C(=O)c1ccccc1 — lower, -12.9%
- CCn1ccc(CNC(=O)c2cc(OC)cc(OC)c2)n1 — higher, 8.66%
- CN(C)C(=O)CN1CCCC(c2nccnc2-c2cccc(Cl)c2)C1 (stereo not drawn) — higher, 4.21%
- Cc1nc2cc(C3CCOCC3)nn2c(NCC2COCCO2)c1C (stereo not drawn) — higher, 0.135%
- Cc1noc(C)c1-c1cccc(C2CCN(S(=O)(=O)N(C)C)CC2)n1 — higher, 8.18%
- CC(=O)N1CCCCC[C@@H]2[C@@H]1[C@H](c1cccc(F)c1)CN2CCC(N)=O — lower, -1.08%
- COC(=O)[C@H]1CN(C(=O)c2cscn2)C[C@@H]1c1ccc(F)cc1 — lower, -26.3%
- Cc1cc(CN2CCC(C3Nc4ccccc4S(=O)(=O)N3)CC2)oc1C (stereo not drawn) — higher, 4.22%
- Cn1nc(C2CN(C(=O)c3cccnc3)C2)c2nccnc21 — lower, -21.7%
- O=C(CCc1ccccc1)N1CCCC(c2n[nH]c3nccnc23)C1 (stereo not drawn) — higher, 20.9%
- O=C(c1ccncc1)N1CCC(O)(Cn2ccc3ccncc32)CC1 — higher, 1.93%
- NC(=O)C1(c2cnccn2)CCCN1Cc1cc2ccccc2o1 (stereo not drawn) — lower, -1.19%
- COc1ccccc1-c1nc(C(=O)N2CCOCC2)n2ccncc12 — higher, 11.9%
- CS(=O)(=O)N1CC2(CCN(C3CCCCC3)CC2)Cc2ccccc21 — higher, 4.92%
- COc1ccc(SC(C)C(=O)N2CCC(O)CC2)cc1 (stereo not drawn) — higher, 0.887%
- Cc1ccc(C(C)NC(=O)CCc2cnn(C)c2)cc1F (stereo not drawn) — lower, -0.348%
- CC(C)C1CCC(N2CCN(CCS(C)(=O)=O)CC2)CC1 (stereo not drawn) — higher, 7.23%
- CC1CCCCN1C(=O)c1ccc2c(c1)OCCCO2 (stereo not drawn) — higher, 9.62%
- CNS(=O)(=O)c1cccc(C(C)NCc2ccncc2)c1 (stereo not drawn) — lower, -2.53%
- O=C(O)c1ccn(-c2ccccc2NS(=O)(=O)c2cccc(Cl)c2F)n1 — lower, -3.36%
- Cc1ccc(C2COCCN2C(=O)c2cccc(N(C)C)c2)o1 (stereo not drawn) — higher, 8.99%
- Cc1ccn(-c2ccccc2NCc2cccnc2)n1 — higher, 0.508%
- Cc1cc(C)n(C2CN(CC(=O)N(C)Cc3cnn(C)c3)C2)n1 — lower, -5.85%
- NC(=O)C(CNC(=O)Cc1ccsc1)Cc1ccc(F)cc1 (stereo not drawn) — higher, 9.21%
- Cn1cc(CCNC(=O)N2CCCC(Cc3nccn3C)C2)cn1 (stereo not drawn) — lower, -4.52%
- Cc1cc(C)c(CNC(=O)C2COc3ccccc3C2)c(=O)[nH]1 (stereo not drawn) — higher, -0.102%
- CNC(=O)CN1CCC(OCC2CCCO2)CC1 (stereo not drawn) — higher, 1.99%
- CN(CCCc1cc(-c2ccc(F)cc2)n[nH]1)C(=O)CCn1cncn1 — lower, -137%
- CC(C)CN1Cc2cccc(NC(=O)Cc3ccon3)c2C1 — higher, 4.86%
- CS(=O)(=O)CCOCCNc1cncc(Br)c1 — higher, 1.83%
- Cc1cc(CC(=O)NC2CCCN(Cc3ccccc3)C2=O)n[nH]1 (stereo not drawn) — higher, 3.5%
- O=C(N1CCC(O)(C(F)(F)F)C1)C1(c2ccc(Cl)cc2)CC1 (stereo not drawn) — higher, 9.64%
- CCc1nc(CN2CCN(C(=O)COCc3ccccc3)CC2)no1 — higher, 2.41%
- Cn1cnc(S(=O)(=O)N2CCN(Cc3ccco3)CC2)c1Cl — lower, -3.85%
- COC[C@@]12CCC[C@@H]1CN(C(=O)COC1CCCC1)C2 — higher, 4.35%
- CO[C@H]1CC[C@H]2[C@H]1OCCN2C(=O)CC1=CCCCC1 — higher, 5.28%
- O=C(CC(F)(F)F)N1CCc2onc(Cn3cccn3)c2C1 — higher, 0.635%
- O=C(c1cscn1)N1CCN2C[C@H](OCc3cccnc3)C[C@H]2C1 — lower, -7.62%
- O=C(c1cn(CCN2CCCCC2)nn1)N1CCCCO1 — lower, -4.55%
- COc1ccc(/C=C/CN2CCCC3(C2)CN(C)C(=O)O3)cc1 (stereo not drawn) — lower, -2.67%
- CCCN1CCN(C(=O)c2ccc3nc(C)oc3c2)[C@H]2CS(=O)(=O)C[C@H]21 — lower, -23.2%
- CCC[C@@H]1CN(C(=O)c2c(F)ccc(OC)c2F)C[C@H]1C(=O)O — higher, 0.542%
- CN1CCC(N(CCc2ccccc2)C(=O)c2cc[nH]c2)CC1 — lower, -1.14%
- Cc1ccc(CN(C)C(=O)C(C)n2ccnc2C(C)C)o1 (stereo not drawn) — higher, 5.99%
- Cc1ncc(C)c(N2Cc3cnn(Cc4ccc(F)cc4)c3C2)n1 — higher, 3.3%
- CCCc1nnc2sc(C3CCS(=O)(=O)CC3)nn12 — higher, 1.4%
- O=c1cc(N2CCNCC2)cnn1CCc1ccc(F)cc1 — lower, -8.76%
- Cc1cccc(-n2nc(CC(C)C)nc2CCn2ccc(=O)[nH]c2=O)c1 — lower, -3.7%
- CCS(=O)(=O)N1CC[C@@H]2[C@@H](CCC(=O)N2CCc2ccccc2)C1 — higher, 0.86%
- Cc1cccc(-n2nc(CC(C)C)nc2CCCC(N)=O)c1 — higher, 3.4%
- COc1ccc([C@@H]2CN(Cc3ccncc3)C[C@H]2N(C)C)cc1 — lower, -2.52%
- Cc1cc(C)c2[nH]c(CN3CCCC(N4CCOCC4)C3)cc(=O)c2c1 (stereo not drawn) — lower, -1.78%
- COc1ccc(-c2noc(Cn3cc4c(n3)CCC4)n2)c(OC)c1OC — higher, 4.7%
- CN(C)C(C(=O)N1CCSCC1)c1ccccc1F (stereo not drawn) — higher, 0.32%
- Cc1nn(C)c2nc(N(Cc3ccccc3)CC3CCCO3)sc12 (stereo not drawn) — higher, 8.15%
- COCCN1CCN(C(=O)c2ccc(COC)o2)[C@H]2CS(=O)(=O)C[C@H]21 — lower, -6.15%
- N#Cc1cccc(N2CCOC3(CNCCOC3)C2)n1 (stereo not drawn) — higher, 2.61%
- CC(C)c1nccc(CN2CCC(O)(CN3CCCCC3)C2)n1 (stereo not drawn) — lower, -1.95%
- CC(C)c1cc(N(C)Cc2cc(C3CC3)on2)n2nccc2n1 — higher, 4.28%
- CO[C@@]1(C)C[C@@H](O)C12CCN(C(=O)C1(c3ccccc3F)CC1)CC2 — higher, 3.47%
- CCC(NC(=O)C(C)(C)C)c1ccccc1C (stereo not drawn) — higher, 2.3%
- Cc1nc(N[C@H]2COC[C@@H]2N2CCCC2)c2cnn(C)c2n1 — lower, -1.42%
- COc1ccc(C(C(=O)O)N2CCCN(C3CCCCC3)CC2)cn1 (stereo not drawn) — higher, 13.3%
- CNCC(=O)N1CCCC(c2cccc(Nc3nc(C)cc(C)n3)n2)C1 (stereo not drawn) — lower, -5.07%
- Cc1cnccc1CN1C[C@@H](O)[C@H](Oc2cccc(F)c2)C1 — higher, 2.21%
- Cc1ccccc1-c1cncc(C2CCN(C(C)C)CC2)n1 — higher, 1.2%
- CC(NC(=O)NCCCn1cncn1)c1ccncc1 (stereo not drawn) — lower, -15.9%
- Cc1cccc(OCCN2CCN(Cc3cnn(CCO)c3)CC2)c1 — lower, -5.16%
- O=C(O)c1ccc(F)c(S(=O)(=O)N2CCOc3ccccc32)c1 — lower, -4.28%
- CC(C)n1ccnc1CN1CCCN(C(=O)c2ncccc2O)CC1 — lower, -3.45%
- CC(C)Cc1noc(CN2CCN(S(C)(=O)=O)CC2)n1 — higher, 5.51%
- CNS(=O)(=O)c1ccc(C(=O)NCCNc2ncccn2)cc1 — lower, -5.95%
- CC(C)c1noc(CCC(=O)NCC2CCS(=O)(=O)C2)n1 (stereo not drawn) — higher, 5.7%
- CN(C)CC1CN(Cc2coc(-c3cccs3)n2)CCO1 (stereo not drawn) — higher, 4.48%
- CNc1snc(C)c1C(=O)N1CCCC(n2nc(C)cc2C)C1 (stereo not drawn) — lower, -2.74%
- CCn1cc(NC(=O)NCc2ccc3c(c2)OCCO3)cn1 — lower, -7.71%
- Cc1ccc(-c2ccccc2CC2CNCCNC2=O)c(C)c1 (stereo not drawn) — lower, -1.18%
- Cc1cccc(CN2CC[C@H]3OCC[C@@]3(C(=O)N3CCCO3)C2)n1 — higher, 0.886%
- COc1cc(N2CCc3ncnc(-c4ccncc4)c3CC2)ncn1 — higher, 9.85%
- O=C1COC2(CCN(Cc3nccs3)CC2)CN1CC1CC1 — higher, 4.38%
- Cn1cnc2c(N3CCCC3)nc(C3CCNCC3)cc21 — lower, -9.74%
- CN(C)S(=O)(=O)N1CC[C@H]2OCC[C@@]2(COc2cccnc2)C1 — higher, 11.2%
- O=C(NCC1CC1)[C@H]1C[C@H]2OCC[C@H]2N(CCc2ccccc2)C1 — higher, 3.86%
- c1cnc2c(c1)cc(C1CCOCC1)n2CCN1CCOCC1 — higher, 0.487%
- CCOCC1CN(Cc2ccc(OC)cc2)Cc2nn(CC3CC3)cc21 (stereo not drawn) — higher, 18%
- O=C(c1cnccn1)N1CCc2ncnc(-c3cccnc3)c2CC1 — lower, -3.8%
- O=C1NC2(CCN(Cc3ccoc3)CC2)CC1c1ccncc1 (stereo not drawn) — higher, 6.05%
- c1cnc(N2C[C@H]3CN(CC4CCOC4)C[C@H]3C2)nc1 (stereo partly drawn) — lower, -5.09%
- CN(C)[C@@H]1CCN(S(=O)(=O)c2cn(C)cn2)[C@H]1Cc1cccnc1 — higher, 9.79%
- c1ccc(CCNCC2Cn3nncc3CO2)cc1 (stereo not drawn) — higher, 7.61%
- CCc1ncnc2c1CCN(CCOC)CC2 — higher, 5.19%
- CNC(=O)[C@H]1C[C@H]2OCC[C@H]2N(Cc2ccc(F)cc2)C1 — higher, 3.42%
- O=C(Nc1ccccc1)N1C[C@@H]2CC[C@H]1CN(Cc1ccccc1)C2 — higher, 1.93%
